In brackets after ≈: the same amount, converted by molar mass. Activity calls are given as the source filed them. The rule behind the calls is not given here.

The subject of test [1] is Staphylococcus epidermidis. The test is described as follows: Antibacterial activity against Staphylococcus epidermidis ATCC 12228 by doubling dilution method. In kind it is functional. The procedure, abridged: (§1)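 Doubling (twofold) broth dilution of pure compounds, modified from an earlier published procedure. Gram-positive strains: B. cereus ATCC 10702, S. epidermidis ATCC 12228, M. luteus ATCC 9341. Read-out is MIC in μg/mL. Chloramphenicol served as positive control.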

The next test relates to Bacillus cereus. The test is described as follows: Antibacterial activity against Bacillus cereus ATCC 10702 by doubling dilution method. In kind it is functional. The procedure, abridged:
as §1

The next test has as its system KB. Nature of the test: Cytotoxicity against human KB cells. In kind it is functional, cell-based. The procedure, abridged:
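KB cells (ATCC CCL 17, human nasopharyngeal carcinoma), run by the method of earlier published work. Each test done at least in triplicate. Value given as IC50 in μg/mL. Podophyllotoxin served as positive control.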

Another test deals with Micrococcus luteus. Nature of the test: Antibacterial activity against Micrococcus luteus ATCC 9341 by doubling dilution method. It counts as functional. The gist of the method:
as §1

Where [2] appears, read: Staphylococcus epidermidis, ATCC 12228, read-out: MIC.
The mark [3] stands for this setting: Bacillus cereus, ATCC 10702, read-out: MIC.
Setting [4] is: Homo sapiens, KB, read-out: IC50.

By MIC is commonly meant the lowest concentration found to suppress growth. On to `CCC(=O)C1=C(O)C2=C(OC(C)(C)C=C2)C(C)(CC=C(C)C)C1=O` (stereo in doubt; 6) [HYPERGUINONE A], for which the MIC (in test [1]; in the test with Bacillus cereus) was 32 µg/mL (≈ 96.8 µM) each time.
Take `CCC(=O)C1=C(O)C2=C(OC(C)(C)C=C2)C(C)(CC=C(C)C)C1=O` (stereo in doubt; 6a) [HYPERGUINONE A]: the MIC (in test [1] (setting [2]); in the test with Bacillus cereus (setting [3])) was 32 µg/mL (≈ 96.8 µM) throughout.
`CC(C)=CCC1(C)C(=O)C(C(=O)C(C)C)=C(O)C2=C1OC(C)(C)C=C2` (stereo in doubt; 7): the result in test [1] was inactive.
For orientation: IC50 means the midpoint of a concentration-inhibition curve. In the test with KB (kb), `CC(C)=CCC1(C)C(=O)C(C(=O)C(C)C)=C(O)C2=C1OC(C)(C)C=C2` (stereo in doubt; 7) [HYPERGUINONE B] displayed a 50% inhibitory concentration (IC50) of 13 µg/mL (≈ 37.7 µM). The compound further returned an MIC in the test on Bacillus cereus of 32 µg/mL (≈ 92.9 µM).
As for `CC(C)=CCC1(C)C(=O)C(C(=O)C(C)C)=C(O)C2=C1OC(C)(C)C=C2` (stereo in doubt; 7a), in test [1], the outcome was inactive.
For `CC(C)=CCC1(C)C(=O)C(C(=O)C(C)C)=C(O)C2=C1OC(C)(C)C=C2` (stereo in doubt; 7a) [HYPERGUINONE B], in the test with KB (setting [4]), the IC50 was found to be 13 µg/mL (≈ 37.7 µM). Moreover, in the test with Bacillus cereus (setting [3]), the MIC was 32 µg/mL (≈ 92.9 µM).
On to `CC(C)=CC[C@@H]1C[C@@]2(C)C(=O)[C@](CC=C(C)C)(C(=O)C(C(=O)C(C)C)=C2O)C1(C)C` (stereo in doubt; 8), for which the MIC against Micrococcus luteus amounted to 16 µg/mL (≈ 38.6 µM); in test [1] (setting [2]), 8 µg/mL (≈ 19.3 µM); in the test on Bacillus cereus (setting [3]), 8 µg/mL (≈ 19.3 µM). Further, the IC50 in the test on KB (kb) was determined as 3.2 µg/mL (≈ 7.72 µM).
For the compound `O=C(N[C@H](CO)[C@H](O)c1ccc([N+](=O)[O-])cc1)C(Cl)Cl` [CHLORAMPHENICOL], the figures for the MIC (with Micrococcus luteus; in test [1] (setting [2]); in the test on Bacillus cereus (setting [3])) were 2 µg/mL (≈ 6.19 µM), 4 µg/mL (≈ 12.4 µM) and 2 µg/mL (≈ 6.19 µM), respectively.
For `CC(C)=CC[C@@H]1C[C@]2(C)C(=O)[C@@](C(=O)C(C)C)(C(=O)C3=C2OC(C)(C)C=C3)C1(C)C` [PAPUAFORIN A], in the test on KB (setting [4]), the 50% inhibitory concentration (IC50) is 7.5 µg/mL (≈ 18.2 µM). Further, the result in test [1] was inactive. Further, in the test on Bacillus cereus (setting [3]), the MIC worked out at 64 µg/mL (≈ 155 µM).
Regarding `CCC(C)C(=O)[C@]12C(=O)C3=C(OC(C)(C)C=C3)[C@](C)(C[C@@H](CC=C(C)C)C1(C)C)C2=O` (stereo partly specified) [PAPUAFORIN C], the MIC in the test with Micrococcus luteus worked out at 32 µg/mL (≈ 75 µM); in the test with Bacillus cereus (setting [3]), 64 µg/mL (≈ 150 µM). Moreover, the IC50 with KB (setting [4]) stood at 4.9 µg/mL (≈ 11.5 µM). In addition, the result in test [1] was inactive.
In the case of `CCC(C)C(=O)[C@]12C(=O)C3=C(OC(C)(C)C=C3)[C@](C)(C[C@@H](CC=C(C)C)[C@]1(C)CCC=C(C)C)C2=O` (stereo partly specified) [PAPUAFORIN D], the IC50 with KB (setting [4]) stood at 6.6 µg/mL (≈ 13.3 µM). Also, in test [1], the outcome was inactive. For the same compound, in the test on Bacillus cereus (setting [3]), the MIC amounted to 128 µg/mL (≈ 259 µM).
For `CC(C)=CCC[C@@]1(C)[C@H](CC=C(C)C)C[C@]2(C)C(=O)[C@@]1(C(=O)C(C)C)C(=O)C1=C2OC(C)(C)C=C1` [PAPUAFORIN E], the IC50 in the test with KB (setting [4]) worked out at 5.6 µg/mL (≈ 11.6 µM). Also, the figures for the MIC (in test [1] (setting [2]); with Bacillus cereus (setting [3])) were 32 µg/mL (≈ 66.6 µM) and 64 µg/mL (≈ 133 µM), respectively.
As for `COc1cc([C@@H]2c3cc4c(cc3[C@H](O)[C@H]3COC(=O)[C@H]23)OCO4)cc(OC)c1OC` [PODOFILOX], the IC50 with KB (setting [4]) was found to be 0.006 µg/mL (≈ 0.0145 µM).
